System: MS2 coat protein
Experiment: apparent Kd, MS2 coat protein; higher = weaker binding; RNA-MaP array
Method in brief: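 Apparent Kd values come from the median of binding-curve fits to single clusters. To obtain them, designed RNAs transcribed on an Illumina sequencing chip from sequenced DNA templates were incubated at room temperature with fluorescently labeled MS2 coat protein at 1.5 nM to 3 μM, with or without input ligand, for 0.8–1.5 h at the lowest and 10–20 min at the highest concentrations. Designs measured on fewer than 10 clusters were excluded.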

[1] = designed as: OFF switch for flavin mononucleotide, no ligand
[2] = ligand present: flavin mononucleotide, designed as: OFF switch for flavin mononucleotide
[3] = designed as: ON switch for flavin mononucleotide, no ligand
[4] = ligand present: flavin mononucleotide, designed as: ON switch for flavin mononucleotide

Sequence	apparent Kd [1] [nM]	apparent Kd [2] [nM]	also measured
GGAUGUAGACAGGAUAUUGCCAUUCCAAUGCGCCAAGAAGGGUCUACAUGAGGAUCACCCAUGUAAAGAAUAGG	207	106	–
GGGUACAUCUAGAAGGAGAAUCCUCUUGACAUGAGGAUCACCCAUGUCGUAGUCAAGACUAAAAUCUAGGAUAUAGCUGUGCGU	233	165	–
GGUAGUACCGUAGGAUAUUCCGCUUACAUGAGGAUCACCCAUGUGGCUGGUAUUUCGUCAAAGAAGAAGAAGGACGUCUGCGCG	6.85	6.43	–
GGUUCGCAUGUAGGAUAUCGCAAUAUAAACAUGAGGAUCACCCAUGUAACAAUGUAAACGGACAACGAGAAGGACAUCAACUCC	–	–	apparent Kd [3]: 44.6 nM; apparent Kd [4]: 22.8 nM
GUCCUCGAAGGAUAUAUUGGAAAUUACAUGAGGAUCACCCAUGUCUCGUAGUAUAGCACGAUAGAAGGUCGGAAGA	36.1	24.6	–
GUCGAGAUUCAAGGAUAUCCGAUCUUACGCAUAGUAGAAUGACAUGAGGAUCACCCAUGUGUCCAGGAGAAGGUGAAUGGAUUU	33.3	21.6	–
GUCUCCUGAGAGAAGGCUCGCUCCGAGGAAUAGAGAGGAUAUCUACAUGAGGAUCACCCAUGUUGCCGAGGGAAAUGCACGGGU	68.9	90.5	–
GUCUGAUGACAUGAGGAUCACCCAUGUUGUAGGGUUACCUUCAGAAGGGCGAACUCGUAUAGAGCGCAGGAUAUGAAUCAAAGA	–	–	apparent Kd [3]: 29.5 nM; apparent Kd [4]: 11.9 nM
GUGUACUUUGAAGGAUAUAACGGCGGCAUUUUCUUAGAAGGUCAAGGGACAUGAGGAUCACCCAUGUUAACAUUGGUUCUAACA	10.6	17.5	–
GUUAGUUACACGGCCGCCACUCUUUGGCUUGGCUCAAGCUCCCAACAUGAGGAUCACCCAUGUCAGAGGACCGGGUGAACAACGU	–	–	apparent Kd (designed as: ON switch for tryptophan, no ligand): 134 nM; apparent Kd (ligand present: tryptophan, designed as: ON switch for tryptophan): 112 nM
GUUAUCUCAUGUUCGACGGACAUGAGGAUCACCCAUGUACCUUAGGAUAUUGAUGAAAUAUGGCGCAAGAAGGAAGGUAACGCU	6.47	7.52	–
GUUCGUAGGUAGGAUAUAAGAGCUGUACUCUUCUUAGAAGGACCCACAUGAGGAUCACCCAUGUUUUGGGCGUG	10.3	35.5	–
GUUCGUCCUACGGCCGCCACUAAAACACAUGAGGAUCACCCAUGUUAGUAUCCUGGCUGGUGUGAUAGGACCGGGUAGGGAAGAA	–	–	apparent Kd (designed as: OFF switch for tryptophan, no ligand): 12.1 nM; apparent Kd (ligand present: tryptophan, designed as: OFF switch for tryptophan): 24.1 nM
GUUCUGCAUAAGGAUAUAUGAGCACACGCAGACAUAGAAGGUAUGACAUGAGGAUCACCCAUGUCCUCUCGAGA	8.5	8.65	–
UAACCAAAUGGAUGACCACAUGAGGAUCACCCAUGUCGGCAACAGGAUAUUAUCAGAUGGGCUAAUAAGAAGGGUUACUCAGCC	14.9	13.2	–
UAACCACAUGAGGAUCACCCAUGUCCCACAUUCGCAGGAUAUGGGUCACUGAGGUCACUACCAGAAGGGCGGAUGC	–	–	apparent Kd [3]: 467 nM; apparent Kd [4]: 178 nM
UACAUGAACGUCAGGAUAUUGGUAUAUUACCUAGCCAAGAAGGGACAUGAGGAUCACCCAUGUAUUCGGUCCAA	25.2	65.2	–
UACAUGAGGAUCACCCAUGUCUCUAGUCGUUUUUGUUAGAAUAGAAGGAGUCGCAUAAAGCAUAACUAGGAUAUAUUCUUGUUU	–	–	apparent Kd [3]: 16.3 nM; apparent Kd [4]: 11.6 nM
UAGCAAUUACAUGAGGAUCACCCAUGUCUAUCGCAGAACAAGCAGGAUAUAGUGACACGACUCCGCUAGAAGGGCUCCUCUGUU	–	–	apparent Kd [3]: 62.4 nM; apparent Kd [4]: 55.3 nM
UAUCACUGGCAGAAGGUUCUCGGAAGCGAUGGUACUCUAUACAUGAGGAUCACCCAUGUCUACGGAAAGGAUAUGCCAUUGCGA	70	176	–
UAUGCGUUUUCAGGAUAUGCACACAUGAGGAUCACCCAUGUAGGUCUGCGGCGGCAUCCUCCUUUGCAGAAGGGAAUCGCGCUU	44.1	71.6	–

Sequence	apparent Kd [1] [nM]	apparent Kd [2] [nM]	also measured
UAUGUACAUGAGGAUCACCCAUGUUAGGAUAUAUGGCCGCGCUUUAAACACCGUGCACAUAGAAGGAACAUUUG	35	33.7	–
UAUGUCGGGAAGAAGGUAAUAACGGGAUUGACAUGAGGAUCACCCAUGUGUACGAGUUAGUUGCUUAAGGAUAUUCUCGCCCAU	6.37	5.73	–
UAUUGUUUAGGAUAUACAUGAGGAUCACCCAUGUCAACGACCGUUAUAAAAUCUAAGUGUAGAAGGAAACGCCC	13.4	12.1	–
UCAUCUGGGUCUUUGGUGCACAUGAGGAUCACCCAUGUAACUUAGGAUAUUAGUUAUGAUAUGAUUAAGAAGGAAGUCGCUAUU	15.2	16.9	–
UCAUGGUCAGGAUAUACGAUUAGACAUGGCUUCGAUAAGUCGUAGAAGGGACAUGAGGAUCACCCAUGUAGCAA	109	33.5	–
UCGAUGGUAUCUGAUACCAGUAGCGUGCGUUACAUGAGGAUCACCCAUGUGCCUAUACUUUACCCUUGGCAGCAGUGGAUUCGAU	–	–	apparent Kd (designed as: ON switch for theophylline, no ligand): 207 nM; apparent Kd (ligand present: theophylline, designed as: ON switch for theophylline): 58.5 nM
UCGGACGGAGGAUAUACUAUGACUCCCACGGCAUGUUACGCACAUGAGGAUCACCCAUGUAGAAGGCCGCCUAA	4.27	7.41	–
UCGGUUCGCGGAGGAUAUACUUCACUUCAGGAAGUAGAAGGCCGGCGGUGCUAAGGGUCACAUGAGGAUCACCCAUGUCUUCAC	–	–	apparent Kd [3]: 30.6 nM; apparent Kd [4]: 20.7 nM
UCGUGCAGUGAGGAUAUCCCGAAGGCUUCCAUUGGAGAAGGCACUACAUGAGGAUCACCCAUGUGGCUUGAUAA	44	56.5	–
UGACUGUGUGAGAAGGUGUUCCGCGCCCGGCCACAAGGAUAUCACAACGCUGCCCUACAUGAGGAUCACCCAUGUGAUUGCUAC	–	–	apparent Kd [3]: 29.5 nM; apparent Kd [4]: 25.8 nM
UGAUUACAUGAGGAUCACCCAUGUGACUACGCCUCAGGAUAUGAUGACAAAUUCUAGAAGUCAGAAGGGAGUUUGU	–	–	apparent Kd [3]: 29.1 nM; apparent Kd [4]: 21.3 nM
UGGUCACAUGAGGAUCACCCAUGUAAGGAUAUCCGCGCCAUAGAGGAAAAGACGGUAUGGAGAAGGUACAGCUU	29.9	26.9	–
UUAAUACAUGAGGAUCACCCAUGUUAGGAUAUAGAAAUCGCUGGUGCGAGAAGACAGGCUAGAAGGAACACGGA	10.2	9.62	–
UUACAGUCAGGAUAUUGAGUCACCCACAUGAGGAUCACCCAUGUACCUCGAAAACUGGAGCAAGAAGGGACUGCUG	18.9	26.4	–
UUAUAAGAGAUAGGAUAUUCCGACAAAAUCGAUGAAGAAGGAUCACUCAAAACAUGAGGAUCACCCAUGUAUAUAACAAAUGUU	–	–	apparent Kd [3]: 57.5 nM; apparent Kd [4]: 25.4 nM
UUCCCUGCUUAGGAUAUCUAGACAAGACGGUCAAGAGAAGGAAGUACAUGAGGAUCACCCAUGUUUAGCAUGAA	10.5	14.2	–
UUCGCCACGCAAGGAUAUGAUACUUAUUGCUGUUCAGAAGGUGCGACAUGAGGAUCACCCAUGUGGUGUGUCCAGGGAGGCUAG	333	336	–
UUGGCGUCAGGAUAUACCGGUCGAUUCACAAUGAACUCCGUACAUGAGGAUCACCCAUGUAGAAGGGACAGUGG	6.22	6.07	–
UUGUCCCGAGGAUAUGAGAGGGAGUACAUGAGGAUCACCCAUGUCAUGAAUCUUCAUAUCUCAGAAGGCGGUUGAU	4.85	6.24	–
UUUACCGACACAGAUCACUAAAACCUUGAUACCAGUCCCAGUGGCGACCCUUGGCAGCAAUAUACAUGAGGAUCACCCAUGUGCA	–	–	apparent Kd (designed as: OFF switch for theophylline, no ligand): 14.7 nM; apparent Kd (ligand present: theophylline, designed as: OFF switch for theophylline): 16.7 nM
UUUUCUGAGGAGAAGGACGACCACAAACAUGAGGAUCACCCAUGUCUUACUAUCUGACCGCCAUCGUAGGAUAUCCCGAGGGAG	–	–	apparent Kd [3]: 11.2 nM; apparent Kd [4]: 10.2 nM

— the EternaBench riboswitch data
